Measured values published in PMC9621298 (Journal of Enzyme Inhibition and Medicinal Chemistry, 2022).
“Also recorded” adds a separate entry of the source. One block for each compound: values may come before it.

Legend:
Siah1 [1] = molecular target: T1, Siah1 (Homo sapiens, UniProt Q8IUQ4); assay: Surface plasmon resonance; type: binding; settings: details are not reported
T1 sequence (Q8IUQ4 1-282): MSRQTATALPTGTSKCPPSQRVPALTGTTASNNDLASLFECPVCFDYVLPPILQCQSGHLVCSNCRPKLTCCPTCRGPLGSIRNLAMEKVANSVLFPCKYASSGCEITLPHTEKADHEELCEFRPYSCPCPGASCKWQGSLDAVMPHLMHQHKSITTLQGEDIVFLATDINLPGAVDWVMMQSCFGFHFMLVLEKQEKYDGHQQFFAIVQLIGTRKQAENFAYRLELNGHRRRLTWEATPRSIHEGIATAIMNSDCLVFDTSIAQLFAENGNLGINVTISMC

Siah1 [2] = molecular target: T1, Siah1; assay: In vitro pull-down assay with biotin-attached E3 ligase ligands; settings: tested as biotin-attached 5 and 6; no binding to AIMP2-DX2
AIMP2-DX2 [3] = molecular target: T2, AIMP2-DX2 (Homo sapiens, UniProt Q13155); assay: Screening: luminescence of luciferase-tagged AIMP2-DX2 in A549 cells; type: cell-based; settings: 4 µM, 24 h
T2 sequence (Q13155 1-251 isoform Q13155-2): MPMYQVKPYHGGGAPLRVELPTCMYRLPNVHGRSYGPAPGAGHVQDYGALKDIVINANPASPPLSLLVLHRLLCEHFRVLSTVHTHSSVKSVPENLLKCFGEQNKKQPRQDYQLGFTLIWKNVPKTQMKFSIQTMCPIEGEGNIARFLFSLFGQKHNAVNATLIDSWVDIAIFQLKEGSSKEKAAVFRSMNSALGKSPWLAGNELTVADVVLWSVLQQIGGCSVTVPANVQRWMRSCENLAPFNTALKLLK

[4] = molecular target: T3, binding of Siah1 and AIMP2-DX2 (Homo sapiens, UniProt Q13155+Q8IUQ4); assay: In vitro pull-down assay: binding of Siah1 and AIMP2-DX2; settings: Figure 5(B)
T3 sequence (Q13155 1-251 isoform Q13155-2): T2 sequence (Q13155 1-251 isoform Q13155-2)
T3 sequence (Q8IUQ4 1-282): T1 sequence (Q8IUQ4 1-282)
In short: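 Direct binding of the two proteins was tested in vitro by GST pull-down with test compound present. An empty-vector control was included. GST proteins were detected by Coomassie staining.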

AIMP2-DX2 [5] = molecular target: T2, AIMP2-DX2; assay: Western blotting of AIMP2-DX2 protein level; type: cell-based; settings: Figure 6(A)
Siah1-knockdowned cells = assay: MTT cell viability assay with Siah1 knockdown by si-RNA; type: cell-based; settings: Figure 7(A)
In short: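 Cells were knocked down for Siah1 with specific si-RNA and then treated with test compound. Viability was read by MTT: 96 h in serum-free medium, MTT for 1.5 h at 37 °C, formazan in DMSO, absorbance at 560 nm. Siah1 and AIMP2-DX2 protein levels were checked by immunoblotting. Three independent repeats.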

AIMP2-DX2 [6] = molecular target: T2, AIMP2-DX2; assay: Ubiquitination assay in 293 T cells expressing strep-tagged AIMP2-DX2; type: cell-based; settings: 293 T cells expressing strep-AIMP2-DX2, with MG132
In short: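 293 T cells were grown in DMEM with 10% FBS at 37 °C in 5% CO2 and expressed strep-tagged AIMP2-DX2 from the pEXPR-IBA5 vector. AIMP2-DX2 was pulled down on strep-tactin, run on SDS-PAGE and immunoblotted, including with anti-ubiquitin.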

AIMP2 = molecular target: T4, AIMP2 (Homo sapiens, UniProt Q13155); assay: Western blotting of AIMP2 level; type: cell-based; settings: selectivity versus AIMP2-DX2
T4 sequence (Q13155 1-320): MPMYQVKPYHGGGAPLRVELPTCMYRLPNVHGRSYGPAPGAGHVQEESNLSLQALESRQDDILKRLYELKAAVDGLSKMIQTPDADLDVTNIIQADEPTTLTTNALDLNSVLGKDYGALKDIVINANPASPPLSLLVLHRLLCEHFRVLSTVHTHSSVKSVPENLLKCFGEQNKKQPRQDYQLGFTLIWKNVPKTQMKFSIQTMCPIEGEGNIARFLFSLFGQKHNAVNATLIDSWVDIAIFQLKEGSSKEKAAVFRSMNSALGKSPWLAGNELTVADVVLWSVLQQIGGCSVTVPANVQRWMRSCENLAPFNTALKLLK

[7] = molecular target: T5, binding of Siah1 to AIMP2-DX2 (Homo sapiens, UniProt Q13155+Q8IUQ4); assay: Immunoprecipitation assay: cellular binding of AIMP2-DX2 and Siah1; type: cell-based; settings: Figure 5(A)
T5 sequence (Q13155 1-251 isoform Q13155-2): T2 sequence (Q13155 1-251 isoform Q13155-2)
T5 sequence (Q8IUQ4 1-282): T1 sequence (Q8IUQ4 1-282)

Compound: Nc1cccc2c1C(=O)N(C1CCC(=O)NC1=O)C2=O (centres unmarked) [Compound 4, pomalidomide]
binding affinity with Siah1 (SPR) (Siah1 [1]): most favourable; also recorded: some degree of binding affinity
binding to Siah1 (in vitro pull-down) (Siah1 [2]): specifically bind to Siah1

Compound: O=C1CCC(N2C(=O)c3cccc(OCCOCCOCCOCCOCCOCc4cn(Cc5ccc(S(=O)(=O)N[C@@H](Cc6c[nH]c7ccccc67)C(=O)Nc6ccc(N7CCOCC7)cc6)cc5)nn4)c3C2=O)C(=O)N1 (stereo partly drawn) [Compound 16, (2S)-2-((4-((4–(16-((2–(2,6-dioxopiperidin-3-yl)-1,3-Dioxoisoindolin-4-yl)oxy)-2,5,8,11,14-pentaoxahexadecyl)-1H-1,2,3-triazol-1-yl)methyl)phenyl)sulfonamido)-3-(1H-indol-3-yl)-N-(4-morpholinophenyl)propanamide]
inhibitory activity on AIMP2-DX2 (in words) (AIMP2-DX2 [3]): very poor inhibitory activities

Compound: O=C1CCC(N2C(=O)c3cccc(NC(=O)CCOCCOCCOCCOCc4cn(Cc5ccc(S(=O)(=O)N[C@@H](Cc6c[nH]c7ccccc67)C(=O)Nc6ccc(N7CCOCC7)cc6)cc5)nn4)c3C2=O)C(=O)N1 (stereo partly drawn) [Compound 21, 1–(1-(4-(N-((S)-3-(1H-Indol-3-yl)-1-((4-morpholinophenyl)amino)-1-oxopropan-2-yl)sulfamoyl)benzyl)-1H-1,2,3-triazol-4-yl)-N-(2–(2,6-dioxopiperidin-3-yl)-1,3-dioxoisoindolin-4-yl)-2,5,8,11-tetraoxatetradecan-14-amide]
inhibitory activity on AIMP2-DX2 (in words) (AIMP2-DX2 [3]): very poor inhibitory activities

Now from value to compound, other results behind:

inhibitory activity on AIMP2-DX2 (in words) (AIMP2-DX2 [3]): very poor inhibitory activities
Compound: O=C1CCC(N2C(=O)c3cccc(NC(=O)CCOCCOCCOCCOCCOCc4cn(Cc5ccc(S(=O)(=O)N[C@@H](Cc6c[nH]c7ccccc67)C(=O)Nc6ccc(N7CCOCC7)cc6)cc5)nn4)c3C2=O)C(=O)N1 (stereo partly drawn) [Compound 22, 1–(1-(4-(N-((S)-3-(1H-Indol-3-yl)-1-((4-morpholinophenyl)amino)-1-oxopropan-2-yl)sulfamoyl)benzyl)-1H-1,2,3-triazol-4-yl)-N-(2–(2,6-dioxopiperidin-3-yl)-1,3-dioxoisoindolin-4-yl)-2,5,8,11,14-pentaoxaheptadecan-17-amide]

inhibitory activity on AIMP2-DX2 (in words) (AIMP2-DX2 [3]): very poor inhibitory activities
Compound: O=C1CCC(N2C(=O)c3cccc(NC(=O)CCOCCOCCOCCOCCOCCOCc4cn(Cc5ccc(S(=O)(=O)N[C@@H](Cc6c[nH]c7ccccc67)C(=O)Nc6ccc(N7CCOCC7)cc6)cc5)nn4)c3C2=O)C(=O)N1 (stereo partly drawn) [Compound 23, 1–(1-(4-(N-((S)-3-(1H-Indol-3-yl)-1-((4-morpholinophenyl)amino)-1-oxopropan-2-yl)sulfamoyl)benzyl)-1H-1,2,3-triazol-4-yl)-N-(2–(2,6-dioxopiperidin-3-yl)-1,3-dioxoisoindolin-4-yl)-2,5,8,11,14,17-hexaoxaicosan-20-amide]

inhibitory activity on AIMP2-DX2 (in words) (AIMP2-DX2 [3]): very poor inhibitory activities
Compound: O=C1CCC(N2C(=O)c3cccc(NC(=O)COCCOCCOCCOCCOCCNC(=O)c4ccc(S(=O)(=O)N[C@@H](Cc5c[nH]c6ccccc56)C(=O)Nc5ccc(N6CCOCC6)cc5)cc4)c3C2=O)C(=O)N1 (stereo partly drawn) [Compound 31, 4-(N-((S)-3-(1H-Indol-3-yl)-1-((4-morpholinophenyl)amino)-1-oxopropan-2-yl)sulfamoyl)-N-(17-((2–(2,6-dioxopiperidin-3-yl)-1,3-dioxoisoindolin-4-yl)amino)-17-oxo-3,6,9,12,15-pentaoxaheptadecyl)benzamide]

binding of Siah1 and AIMP2-DX2 (in vitro pull-down) [4]: direct effect on binding of two proteins
level of AIMP2-DX2 protein (AIMP2-DX2 [5]): specifically decreased
ubiquitination of AIMP2-DX2 (AIMP2-DX2 [6]): induced
effect on AIMP2 (AIMP2): without any effect on AIMP2
Compound: Cc1ccc(S(=O)(=O)N[C@@H](Cc2c[nH]c3ccccc23)C(=O)Nc2ccc(N3CCN(C(=O)CCOCCNc4cccc5c4C(=O)N(C4CCC(=O)NC4=O)C5=O)CC3)cc2)cc1 (stereo partly drawn) [Compound 45, (2S)-N-(4–(4-(3–(2-((2–(2,6-Dioxopiperidin-3-yl)-1,3-dioxoisoindolin-4-yl)amino)ethoxy)propanoyl)piperazin-1-yl)phenyl)-3-(1H-indol-3-yl)-2-((4-methylphenyl)sulfonamido)propanamide]
cell viability (Siah1-knockdowned cells; Siah1 knocked down using specific si-RNA): no significant difference in cell viability
cell viability (Siah1-knockdowned cells; Siah1 not knocked down): efficiently reduced cell viability
endogenous binding of Siah1 to AIMP2-DX2 (immunoprecipitation) [7]: enhances the endogenous binding of Siah1 to AIMP2-DX2 in a dose-dependent manner
